From ChEMBL document CHEMBL1806465, “Synthesis and biological evaluation of 4-nitro-substituted 1,3-diaryltriazenes as a novel class of potent antitumor agents” (Eur J Med Chem, 2011)
Active and inactive are the calls of the source. The calls are words filed in the database; no cut-off is given here.

What was measured:
HeLa [1] = test: Induction of Grp78 expression in human HeLa cells at 7 uM up to 8 hrs by Western blot analysis; format: functional, cell-based
Summary of the method: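 Logarithmically growing HeLa cells were exposed to varying concentrations for 48 h, or to 7 µM for varying times. Cell extracts were run on 10% SDS gels and transferred to nitrocellulose. Membranes were blocked in 5% milk and probed with anti-Grp78 (1:1000, overnight, 4 °C), then an HRP secondary (1:5000, 2 h, RT). Detection was by ECL, with ERK2 reprobing as the loading control.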

HeLa [2] = test: Cell cycle arrest in human HeLa cells assessed as accumulation at subG1 phase at 21 uM after 48 hrs by propidium iodide staining -based flow cytometry (reference value: 8.5 %); format: functional
Summary of the method: (§1)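 HeLa seeded at 100 000 cells/well, treated next day with 0.78, 7 or 21 µM for 24, 48 or 72 h. Adherent plus floating cells collected, PBS-washed, fixed overnight in 70% ethanol at −20 °C, RNase A 30 µg/ml 1 h RT, propidium iodide 16.7 µg/ml 30 min dark; DNA content by flow cytometry, phase percentages including subG1 reported.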

HeLa [3] = test: Cell cycle arrest in human HeLa cells assessed as accumulation at G0/G1 phase at 7 uM after 48 hrs by propidium iodide staining -based flow cytometry (reference value: 63.8 %); format: functional; summary of the method: as §1
HeLa [4] = test: Cell cycle arrest in human HeLa cells assessed as accumulation at subG1 phase at 0.78 uM after 24 hrs by propidium iodide staining -based flow cytometry (reference value: 9.4 %); format: functional; summary of the method: as §1
HeLa [5] = test: Cell cycle arrest in human HeLa cells assessed as accumulation at G2/M phase at 21 uM after 24 hrs by propidium iodide staining -based flow cytometry (reference value: 11.7 %); format: functional; summary of the method: as §1
HeLa [6] = test: Cell cycle arrest in human HeLa cells assessed as accumulation at subG1 phase at 7 uM after 72 hrs by propidium iodide staining -based flow cytometry (reference value: 7.2 %); format: functional; summary of the method: as §1
HEp-2 = test: Cytotoxicity against human Hep2 cells after 72 hrs by MTT assay; format: functional, cell-based; settings: HEp-2, 72 h
Summary of the method: (§2)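 MTT assay: 3000 cells/well seeded, compound added next day, each concentration in quadruplicate, 72 h at 37 °C; medium replaced with 20 µg MTT/well for 4 h, formazan dissolved in DMSO, OD 545 nm. […] Fibroblasts: normal skin fibroblasts from donor, DMEM/10% FBS, used at 32 and 36 population doublings.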

[7] = Therapeutic index, ratio IC50 for human SW620 cells to IC50 for normal human fibroblasts; format: cell-based, SW-620; settings: SW620 cells versus normal human fibroblasts, read-out: Ratio IC50
Summary of the method: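 IC50 values came from an MTT assay. Cells were seeded at 3000 per well and dosed the next day, with each concentration in quadruplicate. After 72 h at 37 °C, MTT (20 µg/well) was added for 4 h; formazan was dissolved in DMSO and read at 545 nm. Each experiment was done three times. Normal skin fibroblasts were used at 32 and 36 population doublings. T.I. = tumor-cell IC50 / fibroblast IC50.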

MIA PaCa-2 = test: Cytotoxicity against human MIAPaCa2 cells after 72 hrs by MTT assay; format: functional, cell-based; settings: MIA PaCa-2, 72 h; summary of the method: as §2
HeLa [8] = test: Induction of apoptotis in human HeLa cells assessed as cleavage of procaspase 8 at 7 uM after 48 hrs by Western blot analysis; format: functional, cell-based
Summary of the method: (§3)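 HeLa cells were treated for 48 h at 7 µM and analysed by Western blot (10% SDS gels, nitrocellulose, HRP secondary, ECL, ERK2 loading control) for cleavage of apoptotic proteins. Antibodies: anti-PARP 1:4000; anti-caspase-3 and anti-caspase-8 1:1000; rabbit polyclonal anti-caspase-9 1:1000.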

HeLa [9] = test: Cell cycle arrest in human HeLa cells assessed as accumulation at S phase at 7 uM after 24 hrs by propidium iodide staining -based flow cytometry (reference value: 27.7 %); format: functional; summary of the method: as §1
HeLa [10] = test: Induction of reactive oxygen species generation in human HeLa cells at 7 uM after 6 hrs by FACS analysis; format: functional, cell-based
Summary of the method: (§4)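 Logarithmically growing HeLa cells were preloaded with 10 µM CM-H2DCFDA for 1 h. They were then exposed to 7, 20 or 40 µM for 8 h, or to 7 µM for 2, 4 or 6 h. Cells were trypsinized, fixed in cold 80% methanol, resuspended in PBS and read for fluorescence by flow cytometry. The positive control was 0.01% H2O2 for 30 min.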

HeLa [11] = test: Cell cycle arrest in human HeLa cells assessed as accumulation at S phase at 0.78 uM after 48 hrs by propidium iodide staining -based flow cytometry (reference value: 26.3 %); format: functional; summary of the method: as §1
HeLa [12] = test: Induction of CHOP expression in human HeLa cells at 0.09 to 7 uM after 48 hrs by Western blot analysis; format: functional, cell-based
Summary of the method: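 Log-phase HeLa exposed to a concentration series for 48 h, or to 7 µM over a time course. Extracts resolved on 10% SDS gels, blotted to nitrocellulose, blocked 5% milk; anti-CHOP 1:1000 in 5% BSA overnight at 4 °C, HRP secondary 1:5000 2 h RT, ECL detection; ERK2 reprobe as loading control.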

HeLa [13] = test: Cell cycle arrest in human HeLa cells assessed as accumulation at G0/G1 phase at 0.78 uM after 72 hrs by propidium iodide staining -based flow cytometry (reference value: 66.9 %); format: functional; summary of the method: as §1
[14] = Stability of the compound in DMSO after 26.25 hrs by LC/MS/MS analysis in presence of 10% FBS; format: physicochemical; settings: cattle, DMSO with 10% FBS; read-out: Stability
HeLa [15] = test: Cell cycle arrest in human HeLa cells assessed as accumulation at S phase at 7 uM after 72 hrs by propidium iodide staining -based flow cytometry (reference value: 23.5 %); format: functional; summary of the method: as §1
HeLa [16] = test: Cell cycle arrest in human HeLa cells assessed as accumulation at S phase at 7 uM after 48 hrs by propidium iodide staining -based flow cytometry (reference value: 26.3 %); format: functional; summary of the method: as §1
HeLa [17] = test: Cell cycle arrest in human HeLa cells assessed as accumulation at G0/G1 phase at 7 uM after 24 hrs by propidium iodide staining -based flow cytometry (reference value: 60.6 %); format: functional; summary of the method: as §1
HeLa [18] = test: Induction of reactive oxygen species generation in human HeLa cells after 8 hrs by FACS analysis; format: functional, cell-based; summary of the method: as §4
HeLa [19] = test: Cell cycle arrest in human HeLa cells assessed as accumulation at S phase at 21 uM after 48 hrs by propidium iodide staining -based flow cytometry (reference value: 26.3 %); format: functional; summary of the method: as §1
HeLa [20] = test: Induction of apoptotis in human HeLa cells assessed as cleavage of procaspase 3 at 7 uM after 48 hrs by Western blot analysis; format: functional, cell-based; summary of the method: as §3
HeLa [21] = test: Cell cycle arrest in human HeLa cells assessed as accumulation at G0/G1 phase at 0.78 uM after 48 hrs by propidium iodide staining -based flow cytometry (reference value: 63.8 %); format: functional; summary of the method: as §1
HeLa [22] = test: Cell cycle arrest in human HeLa cells assessed as accumulation at subG1 phase at 21 uM after 72 hrs by propidium iodide staining -based flow cytometry (reference value: 7.2 %); format: functional; summary of the method: as §1
HeLa [23] = test: Cell cycle arrest in human HeLa cells assessed as accumulation at S phase at 21 uM after 72 hrs by propidium iodide staining -based flow cytometry (reference value: 23.5 %); format: functional; summary of the method: as §1

remaining at 26.25 h [14]: 57%
Compound: CC(=O)N(/N=N/c1ccc([N+](=O)[O-])cc1Cl)c1ccc([N+](=O)[O-])cc1Cl
Activity (HeLa [1]): inactive
Activity (HeLa [2]): 46.5%
Activity (HeLa [3]): 76.2%
Activity (HeLa [4]): 8.7%
Activity (HeLa [5]): 10.5%
Activity (HeLa [6]): 33%
IC50 (HEp-2): 620 nM
selectivity ratio [7]: 0.032
IC50 (MIA PaCa-2): 520 nM
Activity (HeLa [8]): Active
Activity (HeLa [9]): 20.8%
Activity (HeLa [10]): Active
Activity (HeLa [11]): 18.5%
Activity (HeLa [12]): Active
Activity (HeLa [13]): 59.1%
Activity (HeLa [15]): 15.2%
Activity (HeLa [16]): 14.2%
Activity (HeLa [17]): 69.3%
Activity (HeLa [18]): Dose-dependent effect
Activity (HeLa [19]): 15.2%
Activity (HeLa [20]): Active
Activity (HeLa [21]): 74.5%
Activity (HeLa [22]): 80.2%
Activity (HeLa [23]): 12.6%
